The subject of experiment [1] is L1210. Description: Antitumor activity against mouse L1210 cells allografted DBA/2 mouse assessed as increase in life span. Format: functional.
Experiment [2] has as its system L1210. The experiment is described as follows: Antitumor activity against mouse L1210 cells allografted in BDF/1 mouse assessed as […] at 600 mg/kg, ip qd treated 24 hrs after tumor implantation relative to control. Format: functional. The settings on record: route intraperitoneal. An outline of the steps:
(§1)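 Female BDF1 mice, 6–8 per group, were inoculated ip with 1×10^5 viable L1210 cells. Drug was given ip once daily on days 1–5, starting 24 h after implant, in freshly prepared isotonic sterile saline. Controls received 0.2 mL saline. Read-outs were survivors (cures) and T/C, with survivors excluded from T/C. P values came from the Wilcoxon nonparametric method.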

The test system of experiment [3] is L1210. Description: Antitumor activity against mouse L1210 cells allografted in BDF/1 mouse assessed as mouse survival upto 60 days at 600 mg/kg, ip qd treated 24 hrs after tumor implantation relative to control. Type of experiment: functional. An outline of the steps:
as §1

Experiment [4] deals with L1210. The experiment is described as follows: Antitumor activity against mouse L1210 cells allografted in BDF/1 mouse assessed as tumor weight reduction on day 5 at 600 mg/kg, ip qd treated 24 hrs after tumor implantation relative to control. Format: functional, organism-based. More on the design: dose 600 mg/kg.
Experiment [5] relates to L1210. Description: Antitumor activity against mouse L1210 cells allografted in BDF/1 mouse assessed as mouse survival at 600 mg/kg, ip qd treated 24 hrs after tumor implantation relative to control. Format: functional. The settings on record: route intraperitoneal. Put shortly:
as §1

The subject of experiment [6] is Vaccinia virus. The experiment is described as follows: Antiviral activity against Vaccinia virus infected in human KB cells assessed as inhibition of virus-induced cytopathic effect after 72 hrs by microscopically. Format: functional, organism-based. Conditions: Orthopoxvirus vaccinia. In general terms: Damage to the host cells serves as the signal in cytopathic effect assays.

The test system of experiment [7] is L1210. The experiment is described as follows: Antitumor activity against mouse L1210 cells allografted in BDF/1 mouse assessed as tumor weight reduction on day 5 at 400 mg/kg, ip qd treated 24 hrs after tumor implantation relative to control. More on the design: dose 400 mg/kg. Type of experiment: functional, organism-based.
Experiment [8] has as its system KB. The experiment is described as follows: Antiviral activity against Myxoma virus infected in human KB cells assessed as inhibition of virus-induced cytopathic effect after 72 hrs by microscopically. Format: functional, cell-based. Put shortly:
(§2)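 KB monolayers (18-24 h) were exposed to about 320 CCID50 of virus, with compound added within 15 min. CPE (0-4) and cytotoxicity were scored microscopically after 72 h at 37 °C. Virus rating was the summed (virus control − treated) CPE across drug levels, halved at partially toxic levels. Ratings: 0.5 slight/none, 0.5-0.9 moderate, 1.0 marked.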

Experiment [9] relates to L1210. Description: Antitumor activity against mouse L1210 cells allografted in BDF/1 mouse assessed as mouse survival upto 60 days at 400 mg/kg, ip qd treated 24 hrs after tumor implantation relative to control. Also noted: dose 400 mg/kg. Format: functional, organism-based. An outline of the steps: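 BDF1 female mice, six to eight per group, inoculated ip with 1×10^5 viable L1210 cells. Drug was given ip once daily on days 1-5, starting 24 h after implant, in freshly prepared isotonic sterile saline. Controls received 0.2 mL saline. Read-out was survivors (cures) and T/C excluding survivors. P was derived by the Wilcoxon nonparametric method.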

Experiment [10] deals with L1210. The experiment is described as follows: Antitumor activity against mouse L1210 cells allografted in BDF/1 mouse assessed as mouse survival at 400 mg/kg, ip qd treated 24 hrs after tumor implantation relative to control. Format: functional. The settings on record: route intraperitoneal. An outline of the steps: as §1
In experiment [11] the test system is Suid alphaherpesvirus 1. The experiment is described as follows: Antiviral activity against Pseudorabies virus infected in human KB cells assessed as inhibition of virus-induced cytopathic effect after 72 hrs by microscopically. Format: functional, organism-based.
Experiment [12] deals with Human alphaherpesvirus 1. Description: Antiviral activity against Herpes simplex virus type 1 infected in human KB cells assessed as inhibition of virus-induced cytopathic effect after 72 hrs by microscopically. Type of experiment: functional, organism-based. An outline of the steps: as §2
Experiment [13] concerns Human alphaherpesvirus 1. Description: Antiviral activity against Herpes simplex virus type 1 infected in Swiss albino mouse assessed as increase in mouse survival at 0.033 mg/kg, ic single dose after 6 hrs of infection relative to control. Format: functional. The settings on record: Human alphaherpesvirus 1, 6 h. Put shortly:
(§3)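 Swiss albino mice, six per group, were infected intracerebrally with HSV-1 at about 10 LD50. Six hours later each received a single ic drug injection in Hank's balanced salt solution. Controls received the same volume of Hank's solution alone. Efficacy was the increase in number of survivors versus controls.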

The test system of experiment [14] is Human alphaherpesvirus 1. Description: Antiviral activity against Herpes simplex virus type 1 infected in Swiss albino mouse assessed as increase in mouse survival at 0.14 mg/kg, ic single dose after 6 hrs of infection relative to control. Conditions: Human alphaherpesvirus 1, 6 h. Format: functional. Put shortly:
as §3

Experiment [15] has as its system KB. The experiment is described as follows: Antiviral activity against rhinovirus type 13 infected in human KB cells assessed as inhibition of virus-induced cytopathic effect after 72 hrs by microscopically. Format: functional, cell-based. Conditions: Human rhinovirus A13. An outline of the steps:
as §2

In experiment [16] the test system is L1210. The experiment is described as follows: Antitumor activity against mouse L1210 cells allografted in BDF/1 mouse assessed as increase in life span at 600 mg/kg, ip qd treated 24 hrs after tumor implantation relative to control. Type of experiment: functional. The settings on record: route intraperitoneal. An outline of the steps: as §1

Calls of active or inactive are those of the source. The rule behind the calls is not given here.

As for `N=c1nc2n(cc1F)[C@@H]1O[C@H](CO)[C@@H](O)[C@H]1O2`, the Activity in experiment [1] is 80%.
For `N=c1ccn2c(n1)O[C@@H]1[C@H](O)[C@@H](CO)O[C@H]12`, in experiment [2], the T/C came to 2.81. The result in experiment [3] was inactive. Also, the inhibition entry in [4] is “Active”. In [5], the Survival came out at 24 days.
As for `N=c1ccn([C@@H]2O[C@H](CO)[C@@H](O)[C@@H]2O)c(N)n1`, the inhibition result in [6], in [7], in experiment [8], in [11] and in [12] was “Active” in each case. In addition, in [9], the result was Active. Further, in [10], the Survival turned out to be 60 days.
Take `N=c1ccn([C@@H]2O[C@H](CO)[C@@H](OP(=O)(O)O)[C@@H]2O)c(N)n1`: the T/C in [2] is listed as 2.44. Also, the inhibition result in experiment [6], in experiment [8], in [4], in [11] and in experiment [12] was “Active” each time. For the same compound, in experiment [13], the survival at 0.033 mg/kg was 0%. The survival at 0.14 mg/kg in experiment [14] is 50%. Further, the survival at 600 mg/kg in experiment [3] (route intraperitoneal) was found to be 33%. The inhibition result in [15] is “inactive”. In [5], the Survival was 22.5 days. Further, the Activity in experiment [16] was determined as 144%.
In the case of `N=c1nc2n(cc1F)[C@@H]1O[C@H](CO)[C@@H](OP(=O)(O)O)[C@H]1O2`, the inhibition result in experiment [12] was “Active”.
`N=c1nc(N)n([C@@H]2O[C@H](CO)[C@@H](OP(=O)(O)O)[C@@H]2O)cc1F`: the inhibition result in experiment [6], in [8], in experiment [11] and in experiment [12] was “Active” each time. The inhibition entry in [15] was “inactive”.
`Nc1ccn([C@@H]2O[C@H](CO)[C@@H](OP(=O)(O)O)[C@@H]2O)c(=O)n1`: the inhibition result in experiment [6], in [8], in [15], in experiment [11] and in [12] was “Active” each time.
In the case of `N=c1ccn2c(n1)O[C@@H]1[C@H](OP(=O)(O)O)[C@@H](CO)O[C@H]12`, the T/C in experiment [2] stood at 2.07. Besides, the inhibition entry in experiment [6], in [8], in experiment [4], in experiment [15], in experiment [11] and in [12] was “Active” in each case. For the same compound, in experiment [13], the survival at 0.033 mg/kg was determined as 0%. Further, in [14], the survival at 0.14 mg/kg turned out to be 40%. The result in [3] was inactive. Further, the Survival in experiment [5] was 17.5 days.
In the case of `Nc1ccn([C@@H]2O[C@H](CO)[C@@H](O)[C@@H]2O)c(=O)n1` [CYTARABINE], the inhibition entry in experiment [6], in experiment [8], in experiment [11] and in experiment [12] was “Active” in each case. In addition, the survival at 0.033 mg/kg in experiment [13] came to 0%. Besides, the survival at 0.14 mg/kg in experiment [14] worked out at 40%.
